Laboratory results as given in ChEMBL document CHEMBL1139000, “N-Glycosyl-thiophene-2-carboxamides: effects on endothelial cell growth in the presence and absence of bFGF--a significant increase in potency using per-O-acetylated sugar analogues” (2006).
Calls of active or inactive are those of the source. No cut-off for these calls is given here.

How the values were obtained:
AEC [1] = assay: Antiproliferative activity against 10% FBS-induced BAEC at 80 uM after 24 hrs assessed by inhibition of [3H]thymidine uptake; type: functional, Bos taurus; parameters: scale not given: the % may be the effect or the level left
How it was run: (§1)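 Bovine aortic endothelial cells seeded at 30,000 cells/well in complete medium (10% foetal bovine serum) and allowed 24 h adhesion. Compounds then added and cells cultured 20 h at 37 °C, 5% CO2. [3H]thymidine pulse for a further 4 h (24 h total exposure). Cells lysed with 0.1 N NaOH and incorporated label counted by scintillation. Values are % of control-treated cells, mean ± SEM of three separate experiments, each in triplicate.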

AEC [2] = assay: Antiproliferative activity against 10% FBS-induced BAEC at 3.3 uM after 24 hrs assessed by inhibition of [3H]thymidine uptake; type: functional, cell-based; settings: Bos taurus; how it was run: as §1
AEC [3] = assay: Antiproliferative activity against 10% FBS-induced BAEC at 16 uM after 24 hrs assessed by inhibition of [3H]thymidine uptake; type: functional, Bos taurus; parameters: scale not given: the % may be the effect or the level left; how it was run: as §1
AEC [4] = assay: Antiproliferative activity against bFGF-stimulated BAEC at 80 uM after 48 hrs assessed by inhibition of [3H]thymidine uptake; type: functional, cell-based; settings: Bos taurus
How it was run: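 BAECs seeded at 30,000 cells/well and starved 24 h in 0.5% foetal bovine serum. Then incubated 48 h with bFGF (10 ng/mL) with or without compound. [3H]thymidine (2 µCi/mL) added for the last 4 h. Lysis in 0.1 N NaOH, scintillation counting. Triplicate values from three separate experiments; Student's t test against control and against bFGF treatment.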

AEC [5] = assay: Antiproliferative activity against 10% FBS-induced BAEC at 500 uM after 24 hrs assessed by inhibition of [3H]thymidine uptake relative to control; type: functional; how it was run: as §1
AEC [6] = assay: Antiproliferative activity against 10% FBS-induced BAEC upto 80 uM after 24 hrs assessed by inhibition of [3H]thymidine uptake; type: functional, cell-based; settings: Bos taurus; how it was run: as §1
AEC [7] = assay: Antiproliferative activity against 10% FBS-induced BAEC at 500 uM after 24 hrs assessed by inhibition of [3H]thymidine uptake; type: functional, Bos taurus; parameters: scale not given: the % may be the effect or the level left; how it was run: as §1
AEC [8] = assay: Antiproliferative activity against 10% FBS-induced BAEC at 100 uM after 24 hrs assessed by inhibition of [3H]thymidine uptake; type: functional, Bos taurus; parameters: scale not given: the % may be the effect or the level left; how it was run: as §1

SMILES: CCc1ccc(C(=O)N[C@@H]2O[C@H](COC(C)=O)[C@@H](OC(C)=O)[C@H](OC(C)=O)[C@H]2OC(C)=O)s1
- Activity (AEC [1]): 41%
- Activity (AEC [2]): inactive
- Activity (AEC [3]): 21%
- Activity (AEC [4]): Active

SMILES: O=C(N[C@@H]1O[C@H](CO)[C@@H](O)[C@H](O)[C@H]1O)c1cccs1
- Activity (AEC [5]; Bos taurus): inactive

SMILES: C#Cc1ccsc1C(=O)N[C@@H]1O[C@H](CO)[C@@H](O)[C@H](O)[C@H]1O
- Activity (AEC [5]): 79.75%

SMILES: CCc1ccc(C(=O)N[C@@H]2O[C@H](CO)[C@@H](O)[C@H](O)[C@H]2O)s1
- Activity (AEC [6]): inactive
- Activity (AEC [5]): 80.3%

SMILES: O=C(N[C@@H]1O[C@H](CO)[C@@H](O)[C@H](O)[C@H]1O)c1sccc1Br
- Activity (AEC [7]): 25%
- Activity (AEC [8]): 10%
- Activity (AEC [5]): 75.4%

SMILES: O=C(N[C@@H]1O[C@H](CO)[C@@H](O)[C@H](O)[C@H]1O)c1ccc(Br)s1
- Activity (AEC [5]): 65%

SMILES: Cc1ccc(C(=O)N[C@@H]2O[C@H](CO)[C@@H](O)[C@H](O)[C@H]2O)s1
- Activity (AEC [5]): 83%

SMILES: Cc1ccsc1C(=O)N[C@@H]1O[C@H](CO)[C@@H](O)[C@H](O)[C@H]1O
- Activity (AEC [5]): 84%

SMILES: C#Cc1csc(C(=O)N[C@@H]2O[C@H](CO)[C@@H](O)[C@H](O)[C@H]2O)c1
- Activity (AEC [5]): 71%
